ChEMBL document CHEMBL1137139, “Synthesis of potent taxoids for tumor-specific delivery using monoclonal antibodies” (Bioorg Med Chem Lett, 2004)

How the values were obtained:
Type in all cases: functional, cell-based
A-431 = assay: Cytotoxic effect on A431 cell proliferation after 72 hr; conditions: Homo sapiens, A-431, 72 h
Procedure, shortened: (§1)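 Human cancer cell lines were exposed to the compound continuously for 72 h, and growth inhibition was measured. IC50 was taken as the concentration that inhibits 50% of cell-line growth.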

A549 [1] = assay: Compound was tested for its cytotoxicity by inhibiting the growth of A-549 cell line after 72 h; conditions: Homo sapiens, A549, 72 h
MCF7 = assay: Compound was tested for its cytotoxicity by inhibiting the growth of MCF-7 cell line after 72 h; conditions: Homo sapiens, MCF7, 72 h
A549 [2] = assay: Concentration of compound that Compound was tested for its cytotoxicity by inhibiting the growth of A-549 cell line after 72 h; conditions: Homo sapiens, A549, 72 h; procedure, shortened: as §1
A549 [3] = assay: Concentration of compound that inhibits 50% of growth of Compound was tested for its cytotoxicity by inhibiting the growth of; conditions: Homo sapiens

Row | SMILES | IC50 (A-431) [nM] | IC50 (A549 [1]) [nM] | IC50 (MCF7) [nM] | IC50 (A549 [2]) [nM] | IC50 (A549 [3]) [nM]
1 | CSSCCC(=O)O[C@@H](C(=O)O[C@H]1C[C@@]2(O)[C@@H](OC(=O)c3ccccc3)[C@@H]3[C@]4(OC(C)=O)CO[C@@H]4C[C@H](O)[C@@]3(C)C(=O)[C@H](OC(C)=O)C(=C1C)C2(C)C)[C@H](C=C(C)C)NC(=O)OC(C)(C)C | > 3 | 0.9 | – | – | –
2 | CSSCCC(=O)O[C@H]1C(=O)[C@@]2(C)[C@H]([C@H](OC(=O)c3cccc(Cl)c3)[C@]3(O)C[C@H](OC(=O)[C@H](O)[C@H](C=C(C)C)NC(=O)OC(C)(C)C)C(C)=C1C3(C)C)[C@]1(OC(C)=O)CO[C@@H]1C[C@@H]2O | – | – | 0.08 | 0.29 | –
3 | CC(=O)O[C@H]1C(=O)[C@@]2(C)[C@H]([C@H](OC(=O)c3cccc(N(C)C)c3)[C@]3(O)C[C@H](OC(=O)[C@H](O)[C@H](C=C(C)C)NC(=O)OC(C)(C)C)C(C)=C1C3(C)C)[C@]1(OC(C)=O)CO[C@@H]1C[C@@H]2O | – | 1 | 1 | – | –
4 | CSSCCC(=O)O[C@H]1C(=O)[C@@]2(C)[C@H]([C@H](OC(=O)c3cccc(N(C)C)c3)[C@]3(O)C[C@H](OC(=O)[C@H](O)[C@H](C=C(C)C)NC(=O)OC(C)(C)C)C(C)=C1C3(C)C)[C@]1(OC(C)=O)CO[C@@H]1C[C@@H]2O | – | > 3 | 3 | – | –
5 | CC(=O)O[C@H]1C(=O)[C@@]2(C)[C@H]([C@H](OC(=O)c3cc(F)cc(F)c3)[C@]3(O)C[C@H](OC(=O)[C@H](O)[C@H](C=C(C)C)NC(=O)OC(C)(C)C)C(C)=C1C3(C)C)[C@]1(OC(C)=O)CO[C@@H]1C[C@@H]2O | – | – | 0.04 | – | 0.1
6 | COc1cccc(C(=O)O[C@H]2[C@@H]3[C@]4(OC(C)=O)CO[C@@H]4C[C@H](O)[C@@]3(C)C(=O)[C@H](OC(=O)CCSSC)C3=C(C)[C@@H](OC(=O)[C@H](O)[C@H](C=C(C)C)NC(=O)OC(C)(C)C)C[C@]2(O)C3(C)C)c1 | – | 0.1 | 0.038 | – | –
7 | CC(=O)O[C@H]1C(=O)[C@@]2(C)[C@H]([C@H](OC(=O)c3cccc(Cl)c3)[C@]3(O)C[C@H](OC(=O)[C@H](O)[C@H](C=C(C)C)NC(=O)OC(C)(C)C)C(C)=C1C3(C)C)[C@]1(OC(C)=O)CO[C@@H]1C[C@@H]2O | – | 0.03 | 0.02 | – | –
8 | COc1cccc(C(=O)O[C@H]2[C@@H]3[C@]4(OC(C)=O)CO[C@@H]4C[C@H](O)[C@@]3(C)C(=O)[C@H](OC(C)=O)C3=C(C)[C@@H](OC(=O)[C@H](O)[C@H](C=C(C)C)NC(=O)OC(C)(C)C)C[C@]2(O)C3(C)C)c1 | – | 0.04 | 0.02 | – | –
9 | CSSCCC(=O)N[C@@H](CC(C)C)[C@@H](O)C(=O)O[C@H]1C[C@@]2(O)[C@@H](OC(=O)c3ccccc3)[C@@H]3[C@]4(OC(C)=O)CO[C@@H]4C[C@H](O)[C@@]3(C)C(=O)[C@H](OC(=O)N3CCOCC3)C(=C1C)C2(C)C | 2.8 | > 3 | – | – | –
10 | CCC(=O)O[C@H]1C(=O)[C@@]2(C)[C@H]([C@H](OC(=O)c3ccccc3)[C@]3(O)C[C@H](OC(=O)[C@H](O)[C@H](CC(C)C)NC(=O)CCSSC)C(C)=C1C3(C)C)[C@]1(OC(C)=O)CO[C@@H]1C[C@@H]2O | > 3 | > 3 | – | – | –
11 | CSSCCC(=O)O[C@H]1C(=O)[C@@]2(C)[C@H]([C@H](OC(=O)c3cc(F)cc(F)c3)[C@]3(O)C[C@H](OC(=O)[C@H](O)[C@H](C=C(C)C)NC(=O)OC(C)(C)C)C(C)=C1C3(C)C)[C@]1(OC(C)=O)CO[C@@H]1C[C@@H]2O | – | 0.36 | 0.15 | – | –
12 | COc1ccc(OC)c(C(=O)O[C@H]2[C@@H]3[C@]4(OC(C)=O)CO[C@@H]4C[C@H](O)[C@@]3(C)C(=O)[C@H](OC(C)=O)C3=C(C)[C@@H](OC(=O)[C@H](O)[C@H](C=C(C)C)NC(=O)OC(C)(C)C)C[C@]2(O)C3(C)C)c1 | – | 0.03 | 0.03 | – | –
13 | COc1ccc(OC)c(C(=O)O[C@H]2[C@@H]3[C@]4(OC(C)=O)CO[C@@H]4C[C@H](O)[C@@]3(C)C(=O)[C@H](OC(=O)CCSSC)C3=C(C)[C@@H](OC(=O)[C@H](O)[C@H](C=C(C)C)NC(=O)OC(C)(C)C)C[C@]2(O)C3(C)C)c1 | – | 0.08 | 0.04 | – | –
14 | CSSCCC(=O)O[C@H]1C[C@H]2OC[C@@]2(OC(C)=O)[C@H]2[C@H](OC(=O)c3ccccc3)[C@]3(O)C[C@H](OC(=O)[C@H](O)[C@H](C=C(C)C)NC(=O)OC(C)(C)C)C(C)=C([C@@H](O)C(=O)[C@]12C)C3(C)C | 0.3 | 0.2 | – | – | –
15 | CSSc1cccc(C(=O)O[C@H]2[C@@H]3[C@]4(OC(C)=O)CO[C@@H]4C[C@H](O)[C@@]3(C)C(=O)[C@H](OC(C)=O)C3=C(C)[C@@H](OC(=O)[C@H](O)[C@H](C=C(C)C)NC(=O)OC(C)(C)C)C[C@]2(O)C3(C)C)c1 | > 3 | > 3 | – | – | –
